Read-outs that look alike come from different tables or passages of the source.
Tests used:
[1] = system: intracellular amastigotes of T. cruzi (Y strain); settings: read-out: EC50, infection of T. cruzi-infected CCs; after 48 h of treatment; cited from earlier work
[2] = system: bloodstream trypomastigotes (BTs) of T. cruzi (Y strain); assay: Trypanocidal assay against bloodstream trypomastigotes; assay type: cell-based, Trypanosoma cruzi; settings: for SI (LC50/EC50), BTs: LC50 on cardiac cells at 24 h, BTs 24 h/37°C; for EC50: read-out: EC50 (µM), BTs
Outline: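 Bloodstream trypomastigotes come from Swiss mice at peak parasitemia. They are incubated at 5×10^6/mL in RPMI 1640 plus 10% fetal bovine serum with serial dilutions of test compound (0.001–10.6 µM) for 24 h at 37°C. Motile live parasites are counted by light microscopy in a Neubauer chamber; EC50 is a 50% drop versus untreated. SI = 24 h MTT LC50 on uninfected mouse cardiac cells/EC50.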

[3] = system: intracellular amastigotes of T. cruzi (Y strain); assay: Effect against intracellular parasites in infected cardiac cell cultures; assay type: cell-based, Trypanosoma cruzi; settings: for SI (LC50/EC50), intracellular amastigotes: LC50 on cardiac cells at 48 h, 48 h/37°C
Outline: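 T. cruzi Y strain infects primary embryonic Swiss mouse cardiac cells (parasite:host 10:1, 24 h), which are then washed. Cells are exposed to test compound (0.043–3.5 µM) for 48 h at 37°C in 5% CO2, then Bouin-fixed and Giemsa-stained. Infective index is % infected cells × mean parasites per infected cell; EC50 is 50% index reduction versus untreated. SI = 48 h MTT LC50 (uninfected cells)/EC50.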

[4] = fast plasmatic clearance profile; cited from earlier work

| Compound | EC50 [1] | SI (LC50/EC50), BTs [2] | EC50 ([2]; 24 h/37°C, Y strain) | SI (LC50/EC50), intracellular amastigotes [3] | EC50 ([2]; Trypanosoma cruzi, 24 h) | EC50 ([3]; Trypanosoma cruzi, 48 h, read-out: EC50 (µM), intracellular amastigotes) | Half-life [4] |
| --- | --- | --- | --- | --- | --- | --- | --- |
| CC(C)Oc1cc(NC(=N)c2ccccn2)ccc1-c1ccc(-c2ccc(NC(=N)c3ccccn3)cc2OC(C)C)s1 [DB1867, reference compound] | 58 nM |  |  |  |  |  |  |
| 2,5-Bis[2-isopropoxy-4-(2-pyridylimino) aminophenyl]thiophene [DB1957] |  | 17 | 0.068 ± 0.0014 µM | 6 |  |  |  |
| 2,5-Bis[2-(2,2,2-trifluoroethoxy)-4-(2-pyridylimino)aminophenyl]furan [DB1959] |  | 45 | 0.078 ± 0.01 µM | 1.6 |  |  |  |
| O=C(Cn1ccnc1[N+](=O)[O-])NCc1ccccc1 [Bz, benznidazole, reference compound] |  | >77 |  | >360 | 12.9 ± 1.93 µM | 3.7 ± 1.72 µM |  |
| 2,5-Bis[2-isobutoxy-4-(2-pyridylimino) aminophenyl]furan hydrochloride [DB1890B] | 900 nM | 760 | 0.014 ± 0.007 µM | 9.7 |  |  |  |
| CC1CS(=O)(=O)CCN1/N=C/c1ccc([N+](=O)[O-])o1 (stereo not shown) [nifurtimox] |  |  |  |  |  |  | 3 h |

— publication PMC5388221 (Drug Design, Development and Therapy, 2017)
